Assay outcomes (PubChem BioAssay)
Shown is part of a subset that was picked to be rich in hits.
INS promoter act = TRM-6 insulin promoter activation; TRM-6 cells, insulin promoter eGFP reporter, imaging; plate-scaled: unstimulated 0, stimulated control 100; activation, % at 2 µM; 0.81% of 130,000 active;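 active = activation at 2 µM above a set limit, confirmed on inspection of the cell images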;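 also: share of cells whose green reporter signal exceeds an intensity cutoff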
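System: human fetal islet-derived TRM-6 cells with tamoxifen-inducible insulin promoter–eGFP reporter; input: seeding density of 1,000 cells per well; buffer or medium: Low-glucose (5.5 mM) medium with tamoxifen; incubation: compound exposure 48 h, 37 °C; measured by: high-content imaging of fixed cells with Hoechst nuclear stain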
* marks the source's active call; other numbers are inactive results; [ ] = dose if it differs, or a comment.

SMILES	INS promoter act
Cc1nc(N2CCN(S(=O)(=O)c3ccccc3)CC2)c2cc(-c3ccccc3)sc2n1	81*
O=C(Cn1ncc(Cl)c(Cl)c1=O)c1ccc(Cl)cc1	8
O=C(CN1CCN(S(=O)(=O)c2ccc(Br)cc2)CC1)Nc1ccc(F)cc1F	136*
O=C(NCCc1nc2ccccc2[nH]1)/C(=C/c1ccco1)NC(=O)c1ccc(Br)o1	9
CC(C)(C)c1nc(C(C)(C)C)c(Br)c(=O)[nH]1	-6
O=C(NC1CCN(C(=S)NCc2ccco2)CC1)c1cccc(F)c1	0
CCN(CC)c1ccc(C2NC(=O)NC(C)=C2C(=O)Nc2ccccc2)cc1 (stereo unspecified)	109
O=C(COCc1nc2ccccc2c(=O)[nH]1)NCC1CCCCC1	486*
CC(Sc1nc(NCc2ccccc2)nc(N2CCOCC2)n1)C(=O)Nc1ccccc1 (stereo unspecified)	8
CCCC(=O)NCn1nnc(-c2ccc(Cl)cc2)n1	488*[fluoresces]
COC(=O)c1c(NC(=O)CSc2nnnn2-c2ccccc2)sc2c1CCCC2	3
Cc1ccc(Nc2nc(NCC3CCCO3)nc(N)c2[N+](=O)[O-])cc1C (stereo unspecified)	5
Cc1ccc(C2C(C#N)=C(N)SC(N)=C2C#N)c(C)c1	-4
COc1ccc(/C=C/C(=O)Nc2cc(F)ccc2C)cc1S(=O)(=O)N1CCOCC1	0
CCCn1c(Nc2ccccc2)nc2ccccc21	10
O=C(CSc1nnc(CNC(=O)c2ccccc2F)o1)NCc1ccccc1	0
Cc1[nH]c(=O)[nH]c(=O)c1S(=O)(=O)N1CCCC(C(=O)NCc2ccccc2Cl)C1 (stereo unspecified)	-7
CCn1cc(/C=C/C(=O)Nc2ccn(Cc3c(F)c(F)c(F)c(F)c3F)n2)cn1	0
COc1ccc(/C(N)=N/OC(=O)Cc2ccc(OC)c(OC)c2)cc1	210*
O=C(CSc1nnc(CNc2ccc(Cl)cc2)o1)Nc1nc2c(s1)CCCC2	-4
CC(=O)c1ccc(N2CCN(C(=O)CCCn3c(=S)[nH]c4cc5c(cc4c3=O)OCO5)CC2)cc1	136*
Nc1c(C(=O)Nc2ccc(S(=O)(=O)N3CCCC3)cc2)sc2nc3ccc(OC(F)(F)F)cc3cc12	231*
CC(C)(C)c1cc(C(=O)N2CCN(c3ncccn3)CC2)ccn1	-64
CC1=C(C)CC(C(=O)NNC(=O)c2cccc(Cl)c2)C(C(=O)O)C1 (stereo unspecified)	0
N#CCCn1nc(-c2ccccc2)cc1-n1c(C(F)(F)F)nc2ccccc21	0
SMILES	INS promoter act
COc1ccc(OC)c(C(=O)c2ccccc2)c1	-81
OCCNCC12CC3CC(CC(C3)C1)C2	147
Cc1cccc(NC(=O)NCCc2c[nH]c3ccccc23)c1	3
CN(Cc1ccccc1)S(=O)(=O)c1cccc2cccnc12	0
COc1ccc(NC(=O)NCCCN2CCCC2=O)c(OC)c1	0
Cc1ncc([N+](=O)[O-])n1CC(=O)NCc1ccccc1	-7
Cc1cc(C)nc(SCC(=O)Oc2ccc3oc(=O)cc(C)c3c2)n1	-10
COc1ccccc1NC(=O)/C(=N/OCc1ccc(F)cc1)C(C)=O	7
O=C1C(Cl)=C(Nc2ccc(F)cc2)C(=O)N1CCc1ccccc1	171
O=C(CCN1C(=O)C2C3C=CC(C3)C2C1=O)N1CCN(c2ccccc2Cl)CC1 (stereo unspecified)	-3
CCOC(=O)c1c(C)c(C(=O)Nc2ccc(F)cc2)c(C)n1C	142
CCC(C)(C)NC(=O)CN(C(=O)c1snc(C(N)=O)c1N)c1ccc2c(c1)OCO2	9
COc1ccccc1-n1ccnc1SCC(=O)NCc1ccco1	4
c1cncc(CNc2nc(N3CCOCC3)nc(N3CCOCC3)n2)c1	3
N#C/C(=C\Nc1ccccc1SC(F)(F)F)c1nc(-c2ccccc2)cs1	4
CCC(CC)NC(=O)c1ccc(Cl)cc1	0
O=[N+]([O-])c1cn(Cc2ccccc2)cn1	7
Cn1c(SCC(=O)NC(c2ccccc2)c2ccccc2)nnc1-c1cccs1	-4
O=C(CSc1nc2ccccc2[nH]1)N1CCN(S(=O)(=O)c2ccc(Cl)cc2)CC1	97*
Cn1cc(CN2CCCC(CO)(Cc3ccccc3)C2)cn1 (stereo unspecified)	-7
Cc1ccc(-c2nnc(SCc3ccc(C#N)cc3)n2Cc2ccco2)cc1	3
O=C(Nc1ccc(F)cc1F)c1cc2ncc(CCCl)cn2n1	-7
Cc1cc(C(=O)C(=O)O)c(C)n1-c1ccc(Cl)cc1	-6
Cc1ccc(NC(=O)CC(O)(C(F)(F)F)C(F)(F)F)cc1	-77
COc1cc2c3nnc(-c4ccc(F)cc4)c-3cn(Cc3ccccc3F)c2cc1OC	800*
SMILES	INS promoter act
Cc1[nH]nc2ncc(C(=O)c3ccccc3O)cc12	-80
O=[N+]([O-])/C=C1/CCCCCN1	5
COc1ccc(-c2ccnc(SCC(=O)Nc3ccccn3)n2)cc1	6
CCCCC(=O)NC(=S)Nc1nnn(CCC)n1	0
Cc1ccccc1CN(c1ccc(C(=O)Nc2ccccc2C(=O)NCc2ccco2)cc1)S(C)(=O)=O	-7
Cc1ccc(NC(=O)C2CCCN2C(=O)Oc2ccccc2)cc1C (stereo unspecified)	0
CCc1cccc(Nc2cc(C)nc3nc(C)nn23)c1	-38
O=C(/C=C/c1ccc(OCCCF)cc1)NCc1ccc(Cl)cc1	223*
Oc1cc2c(cc1CN1CCN(c3cccc(C(F)(F)F)c3)CC1)CCC2	82*
CCOC(=O)c1c(NC(=S)Nc2ccc(Cl)cc2)sc(C)c1C	-5
COc1cc(-c2nc(CN3CCN(CC(C)C)C(=O)[C@@H]3C)c(C)o2)ccc1F	270*
O=C1CCC([N+](=O)[O-])C(c2ccccc2Cl)N1 (stereo unspecified)	79*
O=C(Nc1cccc2cccnc12)c1ccc2c(c1)OCCO2	7
CCOc1ccc(C2CC(=O)n3nc(C45CC6CC(CC(C6)C4)C5)nc3S2)cc1OC (stereo unspecified)	-7
CCN1C(=O)/C(=C/C=C2/Sc3ccc4ccccc4c3N2CCO)SC1=S	179
CCOC(=O)Cc1csc(NS(=O)(=O)c2ccc(F)cc2)n1	-7
CS(=O)(=O)N1CCN(C2CCN(Cc3ccccc3)CC2)CC1	-3
C[N+]1(CC(=O)OCCCc2ccccc2)CCCCC1	350*
Cc1cccc(N2CCN(C(=O)Cc3ccc(Br)cc3)CC2)c1C	8
CC(=O)c1cccc(NC(=O)N2CCCC2C(=O)Nc2ccc3c(c2)OCCO3)c1 (stereo unspecified)	493*
Cc1nc2scc(-c3ccc(C(C)(C)C)cc3)c2c(=O)n1N	0
CC1CCCCN1C(=O)c1ccc(COc2ccc([N+](=O)[O-])cc2)o1 (stereo unspecified)	380*
COC(=O)c1sc(=S)n(-c2cccc(Cl)c2)c1N	0
COc1ccc(S(=O)(=O)N(C)CC(=O)Nc2ccc(C(F)(F)F)cc2)cc1Cl	0
CCCC1CCc2c(sc(NC(=O)OCC)c2C#N)C1 (stereo unspecified)	169
Cc1ccccc1Nc1ncccc1C(=O)N1CCOCC1	0
CC1CCCN(CCCOc2ccc([N+](=O)[O-])cc2)C1 (stereo unspecified)	8
O=C(CCS(=O)(=O)Cc1ccccc1)Nc1nc2c(s1)CCCC2	10
O=C(CSc1nnnn1C1CCCC1)Nc1cccc(NC(=O)c2ccco2)c1	830*
O=C(CC1C(=O)NCCN1Cc1c(F)cccc1Cl)NCCCn1ccnc1 (stereo unspecified)	0
